Assays:
[1] = molecular target: T1, Muscarinic acetylcholine receptor M1 (Homo sapiens, UniProt P11229); test: Agonist activity at human M1 receptor expressed in CHO-K1 cells assessed as calcium mobilization for 6 mins by Calcium4-based staining; assay type: functional, cell-based
T1 sequence (P11229 whole entry): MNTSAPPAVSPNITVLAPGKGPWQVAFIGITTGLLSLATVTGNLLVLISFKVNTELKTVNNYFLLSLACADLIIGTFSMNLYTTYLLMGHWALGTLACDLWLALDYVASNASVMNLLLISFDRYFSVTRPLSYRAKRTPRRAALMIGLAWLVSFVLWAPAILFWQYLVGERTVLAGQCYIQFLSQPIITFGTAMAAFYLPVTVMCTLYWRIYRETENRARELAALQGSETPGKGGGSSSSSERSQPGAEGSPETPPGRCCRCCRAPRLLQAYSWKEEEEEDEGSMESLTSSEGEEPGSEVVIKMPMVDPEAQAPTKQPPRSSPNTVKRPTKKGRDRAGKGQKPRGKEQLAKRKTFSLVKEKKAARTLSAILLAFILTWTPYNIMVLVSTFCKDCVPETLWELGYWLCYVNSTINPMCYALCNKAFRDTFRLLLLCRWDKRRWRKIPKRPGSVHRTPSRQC

[2] = tested on: Liver microsomes; test: Intrinsic clearance in human liver microsomes at 1 uM after 60 mins; assay type: ADME, Microsome; settings: 1 h
[3] = molecular target: Voltage-gated inwardly rectifying potassium channel KCNH2 (Homo sapiens, UniProt Q12809); test: Inhibition of human ERG expressed in CHO cells after 30 mins by Rb+ flux assay
Chain of Voltage-gated inwardly rectifying potassium channel KCNH2 (Q12809 whole entry): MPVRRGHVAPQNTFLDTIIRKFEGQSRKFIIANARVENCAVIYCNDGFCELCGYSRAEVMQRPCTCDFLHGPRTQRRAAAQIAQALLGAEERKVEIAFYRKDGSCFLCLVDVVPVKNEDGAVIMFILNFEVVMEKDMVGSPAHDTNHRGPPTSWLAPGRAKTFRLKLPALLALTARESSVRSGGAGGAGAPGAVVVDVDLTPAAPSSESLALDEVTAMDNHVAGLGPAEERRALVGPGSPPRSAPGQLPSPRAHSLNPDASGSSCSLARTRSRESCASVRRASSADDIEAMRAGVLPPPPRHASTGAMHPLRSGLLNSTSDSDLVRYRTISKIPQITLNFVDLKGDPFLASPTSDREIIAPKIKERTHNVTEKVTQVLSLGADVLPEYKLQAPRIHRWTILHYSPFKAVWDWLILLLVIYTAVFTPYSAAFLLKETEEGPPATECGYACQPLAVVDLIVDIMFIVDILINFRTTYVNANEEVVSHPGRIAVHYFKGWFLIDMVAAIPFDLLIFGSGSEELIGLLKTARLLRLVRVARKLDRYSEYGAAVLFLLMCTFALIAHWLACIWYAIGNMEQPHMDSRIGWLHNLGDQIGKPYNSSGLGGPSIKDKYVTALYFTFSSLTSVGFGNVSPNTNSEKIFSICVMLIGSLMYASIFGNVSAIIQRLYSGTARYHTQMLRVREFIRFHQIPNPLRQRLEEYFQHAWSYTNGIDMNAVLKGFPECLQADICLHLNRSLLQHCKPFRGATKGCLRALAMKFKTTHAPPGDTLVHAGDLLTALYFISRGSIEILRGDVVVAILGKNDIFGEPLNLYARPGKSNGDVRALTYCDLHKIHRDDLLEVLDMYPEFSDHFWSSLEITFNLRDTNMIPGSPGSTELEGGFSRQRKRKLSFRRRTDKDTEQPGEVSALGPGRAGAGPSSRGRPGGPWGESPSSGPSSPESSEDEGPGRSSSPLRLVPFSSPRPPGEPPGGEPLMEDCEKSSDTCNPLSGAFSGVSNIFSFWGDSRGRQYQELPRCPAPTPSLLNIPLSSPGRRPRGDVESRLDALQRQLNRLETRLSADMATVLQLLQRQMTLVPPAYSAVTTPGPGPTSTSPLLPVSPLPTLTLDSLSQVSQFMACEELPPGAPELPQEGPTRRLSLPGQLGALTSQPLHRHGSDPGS

[4] = molecular target: T2, D(2) dopamine receptor (Homo sapiens, UniProt P14416); test: Displacement of [3H]raclopride from human D2L receptor expressed in CHO cells after 60 mins by scintillation proximity assay; assay type: cell-based
T2 sequence (P14416 whole entry): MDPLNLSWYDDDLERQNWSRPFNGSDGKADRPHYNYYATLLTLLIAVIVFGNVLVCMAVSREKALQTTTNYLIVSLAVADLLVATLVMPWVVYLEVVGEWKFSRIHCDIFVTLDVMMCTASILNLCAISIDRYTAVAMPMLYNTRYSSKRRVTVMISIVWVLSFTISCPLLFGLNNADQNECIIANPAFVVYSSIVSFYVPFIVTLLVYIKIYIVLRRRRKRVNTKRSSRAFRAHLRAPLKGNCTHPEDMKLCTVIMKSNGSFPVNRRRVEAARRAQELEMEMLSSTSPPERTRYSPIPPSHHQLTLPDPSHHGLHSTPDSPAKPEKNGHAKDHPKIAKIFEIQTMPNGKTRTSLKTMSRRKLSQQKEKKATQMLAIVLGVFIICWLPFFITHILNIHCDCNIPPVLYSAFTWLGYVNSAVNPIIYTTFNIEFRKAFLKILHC

[5] = molecular target: T3, Muscarinic acetylcholine receptor M1 (Homo sapiens) (UniProt P11229); test: Agonist activity at human M1 receptor expressed in CHO-K1 cells assessed as calcium mobilization at 10 uM for 6 mins by Calcium4-based staining; assay type: functional, cell-based
T3 sequence (whole entry): T1 sequence (P11229 whole entry)
Outline: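 Functional agonism read as percent activity at 10 µM test concentration when no EC₅₀ could be established; means of two experiments.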

[6] = Lipophilicity, logP of the compound; assay type: physicochemical; settings: octanol/water
[7] = Dissociation constant, pKa of the compound; assay type: physicochemical
[8] = molecular target: T2, D(2) dopamine receptor; test: Displacement of [3H]raclopride from human D2L receptor expressed in CHO cells at 10 uM after 60 mins by scintillation proximity assay; assay type: cell-based
[9] = molecular target: Muscarinic acetylcholine receptor M3 (Homo sapiens) (UniProt P20309); test: Agonist activity at human muscarinic M3 receptor expressed in BHK-21 cells assessed as calcium mobilization atb 10 uM for 6 mins by Calcium4-based staining relative to acetylcholine; assay type: functional, cell-based
Chain of Muscarinic acetylcholine receptor M3 (Homo sapiens) (P20309 whole entry, looked up): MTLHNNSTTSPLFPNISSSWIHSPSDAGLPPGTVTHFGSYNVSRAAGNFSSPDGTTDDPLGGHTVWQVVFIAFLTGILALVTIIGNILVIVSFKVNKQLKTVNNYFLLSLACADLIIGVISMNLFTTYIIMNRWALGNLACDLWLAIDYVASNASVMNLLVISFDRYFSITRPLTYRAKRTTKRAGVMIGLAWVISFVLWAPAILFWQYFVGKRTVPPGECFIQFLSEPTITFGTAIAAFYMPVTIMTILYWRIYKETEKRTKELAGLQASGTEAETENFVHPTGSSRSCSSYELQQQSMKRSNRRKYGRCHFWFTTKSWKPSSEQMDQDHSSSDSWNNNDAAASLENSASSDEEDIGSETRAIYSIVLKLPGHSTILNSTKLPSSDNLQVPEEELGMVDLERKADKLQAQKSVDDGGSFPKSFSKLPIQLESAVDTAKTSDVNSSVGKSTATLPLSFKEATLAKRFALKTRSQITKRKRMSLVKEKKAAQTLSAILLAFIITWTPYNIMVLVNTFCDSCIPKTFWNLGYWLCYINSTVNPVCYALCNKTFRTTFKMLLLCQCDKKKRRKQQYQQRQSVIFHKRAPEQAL

[10] = molecular target: T4, Muscarinic acetylcholine receptor M5 (Homo sapiens) (UniProt P08912); test: Agonist activity at human muscarinic M5 receptor expressed in BHK-21 cells assessed as calcium mobilization at 10 uM for 6 mins by Calcium4-based staining relative to acetylcholine; assay type: functional, cell-based
T4 sequence (whole entry): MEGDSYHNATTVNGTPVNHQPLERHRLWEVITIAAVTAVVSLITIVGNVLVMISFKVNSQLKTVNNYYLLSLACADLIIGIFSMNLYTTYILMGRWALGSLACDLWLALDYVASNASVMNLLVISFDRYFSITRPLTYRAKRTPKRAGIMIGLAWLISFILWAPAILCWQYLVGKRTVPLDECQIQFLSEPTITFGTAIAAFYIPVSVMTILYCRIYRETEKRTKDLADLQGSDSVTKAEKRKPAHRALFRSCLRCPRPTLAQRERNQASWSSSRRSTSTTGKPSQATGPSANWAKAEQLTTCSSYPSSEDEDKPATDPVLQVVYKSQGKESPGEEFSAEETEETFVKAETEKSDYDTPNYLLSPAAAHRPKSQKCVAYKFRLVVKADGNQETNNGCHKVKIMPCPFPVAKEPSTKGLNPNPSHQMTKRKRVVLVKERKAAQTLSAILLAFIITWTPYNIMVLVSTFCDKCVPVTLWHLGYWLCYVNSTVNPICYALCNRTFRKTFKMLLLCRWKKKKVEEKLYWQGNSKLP

[11] = molecular target: T5, Muscarinic acetylcholine receptor M4 (Homo sapiens) (UniProt P08173); test: Agonist activity at human muscarinic M4 receptor expressed in BHK-21 cells assessed as calcium mobilization at 10 uM for 6 mins by Calcium4-based staining relative to acetylcholine; assay type: functional, cell-based
T5 sequence (whole entry): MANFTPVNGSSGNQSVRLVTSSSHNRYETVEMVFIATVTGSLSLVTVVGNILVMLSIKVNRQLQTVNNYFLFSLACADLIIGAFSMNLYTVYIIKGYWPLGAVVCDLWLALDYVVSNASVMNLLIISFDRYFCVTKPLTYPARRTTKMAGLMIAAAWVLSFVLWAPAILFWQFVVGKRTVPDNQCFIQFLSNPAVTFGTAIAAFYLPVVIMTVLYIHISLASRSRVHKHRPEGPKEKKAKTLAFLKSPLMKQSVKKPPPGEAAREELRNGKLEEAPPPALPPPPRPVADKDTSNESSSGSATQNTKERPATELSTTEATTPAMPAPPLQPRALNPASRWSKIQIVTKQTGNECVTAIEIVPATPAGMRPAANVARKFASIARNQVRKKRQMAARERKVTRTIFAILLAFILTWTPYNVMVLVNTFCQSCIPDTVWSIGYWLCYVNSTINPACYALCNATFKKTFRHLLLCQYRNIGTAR

[12] = molecular target: T6, Muscarinic acetylcholine receptor M2 (Homo sapiens) (UniProt P08172); test: Agonist activity at human muscarinic M2 receptor expressed in CHO-K1 cells assessed as calcium mobilization at 10 uM for 6 mins by Calcium4-based staining relative to acetylcholine; assay type: functional, cell-based
T6 sequence (whole entry): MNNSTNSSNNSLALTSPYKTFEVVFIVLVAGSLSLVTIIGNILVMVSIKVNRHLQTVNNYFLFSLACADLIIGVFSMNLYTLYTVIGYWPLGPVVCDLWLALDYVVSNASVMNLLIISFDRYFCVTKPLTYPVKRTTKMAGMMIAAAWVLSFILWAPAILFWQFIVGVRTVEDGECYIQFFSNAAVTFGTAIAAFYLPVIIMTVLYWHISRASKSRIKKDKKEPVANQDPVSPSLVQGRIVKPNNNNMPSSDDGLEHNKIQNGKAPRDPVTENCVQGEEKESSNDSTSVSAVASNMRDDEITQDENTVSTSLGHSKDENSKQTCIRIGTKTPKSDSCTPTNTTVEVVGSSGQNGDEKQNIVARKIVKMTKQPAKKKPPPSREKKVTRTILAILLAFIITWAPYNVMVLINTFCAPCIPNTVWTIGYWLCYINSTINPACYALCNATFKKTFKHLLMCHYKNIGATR

[13] = molecular target: Muscarinic acetylcholine receptor M1 (Homo sapiens, UniProt P11229, Y381A); test: Agonist activity at human muscarinic M1 receptor Y381A mutant expressed in BHK-21 cells assessed as calcium mobilization for 6 mins by Calcium4-based staining; assay type: functional, cell-based
Chain of Muscarinic acetylcholine receptor M1 (Homo sapiens, UniProt P11229, Y381A) (P11229 whole entry Y381A): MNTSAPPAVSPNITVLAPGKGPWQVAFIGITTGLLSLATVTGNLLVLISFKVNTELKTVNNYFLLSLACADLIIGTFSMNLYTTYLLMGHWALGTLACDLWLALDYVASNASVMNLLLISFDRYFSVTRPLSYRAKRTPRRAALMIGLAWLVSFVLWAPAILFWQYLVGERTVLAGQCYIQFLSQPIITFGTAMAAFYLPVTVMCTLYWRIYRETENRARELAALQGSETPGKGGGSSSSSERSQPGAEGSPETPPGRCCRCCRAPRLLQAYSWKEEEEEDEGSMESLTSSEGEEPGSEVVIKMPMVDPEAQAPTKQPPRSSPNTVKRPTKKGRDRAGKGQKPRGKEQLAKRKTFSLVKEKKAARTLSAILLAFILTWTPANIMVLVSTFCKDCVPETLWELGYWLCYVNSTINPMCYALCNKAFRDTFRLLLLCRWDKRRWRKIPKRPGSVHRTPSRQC

[14] = tested on: Hepatocyte; test: Intrinsic clearance in Sprague-Dawley rat hepatocytes at 1 uM after 60 mins; assay type: ADME, cell-based; settings: 1 h
[15] = tested on: Liver microsomes; test: Intrinsic clearance in rat liver microsomes at 1 uM after 60 mins; assay type: ADME, Microsome; settings: 1 h
[16] = Plasma clearance in […] Sprague-Dawley rat; assay type: ADME, organism-based

SMILES	EC50 [1]	CLH [2]	IC50 [3]	Ki [4]	Emax [5]	also measured
O=C1COc2ccccc2N1CCCN1CCC(n2c(=O)[nH]c3cc(F)ccc32)CC1	66 nM	8.8 L/min	1900 nM	2.5 nM	–	–
O=C1CCc2ccccc2N1OCCN1CCC(n2c(=O)[nH]c3ccccc32)CC1	–	2.3 L/min	–	55 nM	31%	–
O=c1[nH]c2ccccc2n1C1CCN(CCOc2ccccc2)CC1 [OXIPEROMIDE]	400 nM	1.4 L/min	–	5.5 nM	–	logP [6]: 3.4; pKa [7]: 7.4
O=C1COc2ccccc2N1CCCN1CCC(n2c(=O)[nH]c3c(F)cccc32)CC1	110 nM	13 L/min	3400 nM	15 nM	–	–
O=C1COc2ccccc2N1CCCN1CCC(n2c(=O)[nH]c3cnccc32)CC1	–	1.7 L/min	46000 nM	1350 nM	4%	–
O=C1CCc2ccncc2N1CCCN1CCC(n2c(=O)[nH]c3ccccc32)CC1	–	3.6 L/min	–	–	7%	Activity [8]: 55%
O=C1COc2ccccc2N1CCCN1CCC(n2c(=O)[nH]c3ccc(F)cc32)CC1	44 nM	8.7 L/min	4400 nM	14 nM	–	–
O=C1COc2ccccc2N1CCCN1CCC(n2c(=O)[nH]c3cccnc32)CC1	1700 nM	3.5 L/min	13000 nM	1250 nM	–	–
O=C1COc2ccccc2N1CCCN1CCC(n2c(=O)[nH]c3ccccc32)CC1	73 nM	5.1 L/min	–	16 nM	–	–
O=C1COc2ccccc2N1CCCN1CCC(n2c(=O)[nH]c3ccncc32)CC1	1200 nM	0.9 L/min	> 50000 nM	> 9500 nM	–	–
O=C1CCc2cccc(F)c2N1CCCN1CCC(n2c(=O)[nH]c3ccccc32)CC1	300 nM	5.5 L/min	–	95 nM	–	–
O=C1CCc2cnccc2N1CCCN1CCC(n2c(=O)[nH]c3ccccc32)CC1	–	9.4 L/min	–	1100 nM	0%	–
O=C1COc2ccccc2N1CCCN1CCC(n2c(=O)[nH]c3cccc(F)c32)CC1	–	12 L/min	–	41 nM	22%	–
O=C1CCc2cccnc2N1CCCN1CCC(n2c(=O)[nH]c3ccccc32)CC1	20 nM	1.3 L/min	–	600 nM	–	–
O=C(Cc1ccccc1)NC1CCN(CCCN2C(=O)COc3ccccc32)CC1	–	3.4 L/min	20000 nM	> 5000 nM	–	logP [6]: 2.4; pKa [7]: 7.9
O=C1CCc2c(F)cccc2N1CCCN1CCC(n2c(=O)[nH]c3ccccc32)CC1	68 nM	4.2 L/min	–	60 nM	–	–
O=C1CCc2ccccc2N1CCCN1CCC(c2ccc3[nH]ccc3c2)CC1	160 nM	9 L/min	4400 nM	42 nM	–	logP [6]: 4.1; pKa [7]: 9
CC(=O)OCC[N+](C)(C)C	–	–	–	–	–	Emax [9]: 100%
O=C1CCc2ccccc2N1CCCN1CCC(n2c(=O)[nH]c3ccccc32)CC1	110 nM	3.9 L/min	–	9.5 nM	–	logP [6]: 2.8; pKa [7]: 7.6; Emax [10]: 0%; Emax [11]: 8%; Emax [9]: 0%; Emax [12]: 0%; EC50 [13]: 6.3 nM; CLH [14]: 160 mL/min; CLH [15]: 130 mL/min; CL/F [16]: 50 mL/min/kg
O=C1CCc2ncccc2N1CCCN1CCC(n2c(=O)[nH]c3ccccc32)CC1	12 nM	2.8 L/min	–	2200 nM	–	–
O=C1CCc2cc(F)ccc2N1CCCN1CCC(n2c(=O)[nH]c3ccccc32)CC1	–	6.2 L/min	–	6.5 nM	24%	–
O=C1COc2ccccc2N1CCCN1CCC(n2c(=O)[nH]c3ncccc32)CC1	–	2.6 L/min	–	650 nM	8%	–
O=C1CCc2ccc(F)cc2N1CCCN1CCC(n2c(=O)[nH]c3ccccc32)CC1	–	7.8 L/min	–	90 nM	23%	–

Reference: ChEMBL document CHEMBL2057071, “Hit-to-lead investigation of a series of novel combined dopamine D2 and muscarinic M1 receptor ligands with putative antipsychotic and pro-cognitive potential” (Bioorg Med Chem Lett, 2012)
